According to ChEMBL document CHEMBL2440037, “GluK1 antagonists from 6-(carboxy)phenyl decahydroisoquinoline derivatives. SAR and evaluation of a prodrug strategy for oral efficacy in pain models” (Bioorg Med Chem Lett, 2013):
pKi: −log10 of the molar value.

Assays:
Glutamate receptor 2 = Glutamate receptor 2 (Homo sapiens, UniProt P42262); assay: Binding affinity to GluA2 receptor (unknown origin)
[1] = target: Glutamate receptor ionotropic, kainate 1 (Homo sapiens, UniProt P39086); assay: Binding affinity to GluK1 receptor (unknown origin)
[2] = Tmax in Fischer rat at 30 mg/kg, po; type: ADME, organism-based; parameters: dose 30 mg/kg, route oral; settings: in vivo
Procedure, shortened: (§1)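 Fischer rats; amino acid dosed orally as diethyl ester hydrochloride salt, 30 mg/kg (one entry at 10 mg/kg), three rats per time point. Amino acid plasma levels measured: AUC 0 to infinity, Cmax as maximum observed concentration, Tmax as time at Cmax. %F is amino acid exposure after oral ester dosing relative to the amino acid given iv.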

[3] = Cmax in Fischer rat at 30 mg/kg, po; type: ADME, organism-based; parameters: dose 30 mg/kg, route oral; settings: in vivo; procedure, shortened: as §1
[4] = Oral bioavailability in Fischer rat at 30 mg/kg; type: ADME, organism-based; settings: in vivo; procedure, shortened: as §1
Rattus norvegicus [5] = assay: Antihyperalgesic activity against carrageenan-induced thermal hyperalgesia in po dosed rat; type: functional; settings: read-out: MED
Procedure, shortened: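 Rat carrageenan-induced thermal hyperalgesia; amino acid given p.o. as diethyl ester hydrochloride salt at several doses, N = 6 per group; vehicle controls N = 6. Reported as minimal effective dose (MED).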

Rattus norvegicus [6] = assay: Analgesic activity in rat assessed as reversal of formalin-induced pain at 100 mg/kg, po; type: functional
Procedure, shortened: (§2)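 Rat formalin pain model; amino acid given p.o. as diethyl ester hydrochloride salt at 30 mg/kg (one entry at 100 mg/kg), N = 8–9; vehicle controls N = 8–12. Read-out is % reversal of formalin-induced pain.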

[7] = AUC (0 to infinity) in Fischer rat at 30 mg/kg, po; type: ADME, organism-based; parameters: time infinity, dose 30 mg/kg, route oral; settings: plasma; procedure, shortened: as §1
Rattus norvegicus [8] = assay: Neurotoxicity in po dosed rat assessed as sedative effect by rotorod test; type: toxicity, organism-based; settings: in vivo
Procedure, shortened: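 Rotorod test in rats for sedative or ataxic effects; amino acid given p.o. as diethyl ester hydrochloride salt at several doses, N = 8, vehicle controls N = 8; minimal effective dose (MED) reported.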

Rattus norvegicus [9] = assay: Analgesic activity in rat assessed as reversal of formalin-induced pain at 30 mg/kg, po; type: functional; procedure, shortened: as §2
[10] = Cmax in Fischer rat at 10 mg/kg, po; type: ADME, organism-based; parameters: dose 10 mg/kg, route oral; settings: in vivo; procedure, shortened: as §1
[11] = Oral bioavailability in Fischer rat at 10 mg/kg; type: ADME, organism-based; settings: in vivo; procedure, shortened: as §1
[12] = Tmax in Fischer rat at 10 mg/kg, po; type: ADME, organism-based; parameters: dose 10 mg/kg, route oral; settings: in vivo; procedure, shortened: as §1
[13] = AUC (0 to infinity) in Fischer rat at 10 mg/kg, po; type: ADME, organism-based; parameters: time infinity, dose 10 mg/kg, route oral; settings: plasma; procedure, shortened: as §1

Chain of Glutamate receptor ionotropic, kainate 1 (P39086 whole entry): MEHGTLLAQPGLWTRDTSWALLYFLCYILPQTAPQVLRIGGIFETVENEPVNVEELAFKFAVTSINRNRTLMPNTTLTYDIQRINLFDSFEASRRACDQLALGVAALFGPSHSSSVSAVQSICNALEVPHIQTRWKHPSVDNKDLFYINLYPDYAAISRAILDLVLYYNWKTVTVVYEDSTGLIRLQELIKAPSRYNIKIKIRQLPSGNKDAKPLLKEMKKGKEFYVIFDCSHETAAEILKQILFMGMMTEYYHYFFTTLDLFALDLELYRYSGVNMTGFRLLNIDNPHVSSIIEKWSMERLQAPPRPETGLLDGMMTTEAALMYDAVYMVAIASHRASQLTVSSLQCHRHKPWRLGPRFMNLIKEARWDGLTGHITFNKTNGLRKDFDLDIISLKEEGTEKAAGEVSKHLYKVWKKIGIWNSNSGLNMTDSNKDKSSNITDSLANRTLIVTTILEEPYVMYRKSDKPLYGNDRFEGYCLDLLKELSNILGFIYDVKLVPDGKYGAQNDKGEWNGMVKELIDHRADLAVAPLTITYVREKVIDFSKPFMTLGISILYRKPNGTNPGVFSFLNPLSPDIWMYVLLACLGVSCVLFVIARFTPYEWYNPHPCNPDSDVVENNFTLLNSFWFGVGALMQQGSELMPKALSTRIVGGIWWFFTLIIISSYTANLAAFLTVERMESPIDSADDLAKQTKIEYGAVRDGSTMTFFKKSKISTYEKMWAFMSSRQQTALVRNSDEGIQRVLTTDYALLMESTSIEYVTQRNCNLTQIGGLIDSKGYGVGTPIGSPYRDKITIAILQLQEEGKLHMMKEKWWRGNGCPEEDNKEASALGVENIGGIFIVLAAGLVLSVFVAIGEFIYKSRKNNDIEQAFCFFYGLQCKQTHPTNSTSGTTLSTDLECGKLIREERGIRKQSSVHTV
Chain of Glutamate receptor 2 (P42262 whole entry): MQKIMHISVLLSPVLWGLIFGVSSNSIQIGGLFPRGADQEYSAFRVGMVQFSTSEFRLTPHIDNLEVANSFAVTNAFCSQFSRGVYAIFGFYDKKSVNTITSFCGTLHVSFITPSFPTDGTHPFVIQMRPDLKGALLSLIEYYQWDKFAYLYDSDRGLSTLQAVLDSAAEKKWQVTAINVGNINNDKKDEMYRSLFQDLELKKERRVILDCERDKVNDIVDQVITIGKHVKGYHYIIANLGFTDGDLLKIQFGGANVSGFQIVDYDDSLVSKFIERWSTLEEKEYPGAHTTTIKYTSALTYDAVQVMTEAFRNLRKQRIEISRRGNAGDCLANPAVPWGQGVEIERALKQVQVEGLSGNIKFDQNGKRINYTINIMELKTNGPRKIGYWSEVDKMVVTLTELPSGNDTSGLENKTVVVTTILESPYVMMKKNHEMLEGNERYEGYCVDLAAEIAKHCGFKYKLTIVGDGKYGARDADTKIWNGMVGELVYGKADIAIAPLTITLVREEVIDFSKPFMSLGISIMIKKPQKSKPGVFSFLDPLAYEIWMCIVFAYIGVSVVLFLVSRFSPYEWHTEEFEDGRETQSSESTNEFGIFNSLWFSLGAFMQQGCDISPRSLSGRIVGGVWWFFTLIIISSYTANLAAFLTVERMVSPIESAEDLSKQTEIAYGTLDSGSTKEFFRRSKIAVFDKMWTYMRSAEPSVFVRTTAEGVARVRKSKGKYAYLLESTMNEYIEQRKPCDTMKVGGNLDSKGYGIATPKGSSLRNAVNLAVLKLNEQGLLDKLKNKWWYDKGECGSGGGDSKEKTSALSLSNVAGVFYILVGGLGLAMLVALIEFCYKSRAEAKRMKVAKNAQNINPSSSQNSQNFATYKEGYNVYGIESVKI

pKi (Glutamate receptor 2)	pKi [1]	Structure (SMILES)	also measured
3.09	3.64	Cc1cccc(C(=O)O)c1O[C@H]1CC[C@H]2CN[C@H](C(=O)O)C[C@H]2C1	
4.66	5.89	O=C(O)c1ccc(Cl)cc1S[C@H]1CC[C@H]2CN[C@H](C(=O)O)C[C@H]2C1	
4.38	5.43	O=C(O)c1cc(Cl)ccc1S[C@H]1CC[C@H]2CN[C@H](C(=O)O)C[C@H]2C1	
2.85		O=C(O)c1ccc(N[C@H]2CC[C@H]3CN[C@H](C(=O)O)C[C@H]3C2)cc1	
3.62	5.10	O=C(O)c1cccc(N[C@H]2CC[C@H]3CN[C@H](C(=O)O)C[C@H]3C2)c1	
3.04	3.57	O=C(O)c1ccc(O[C@H]2CC[C@H]3CN[C@H](C(=O)O)C[C@H]3C2)cc1	
4.11		O=C(O)c1ccccc1N[C@H]1CC[C@H]2CN[C@H](C(=O)O)C[C@H]2C1	
		CCOC(=O)c1ccccc1S[C@H]1CC[C@H]2CN[C@H](C(=O)OCC)C[C@H]2C1.Cl	Tmax [2]: 30 min; Cmax [3]: 2980 ng/mL; bioavailability [4]: 38.8%; minimal effective dose (Rattus norvegicus [5]): 10 mg/kg; Activity (Rattus norvegicus [6]): 49.4%; AUC(0-inf) [7]: 7530 ng·h/mL; MED (Rattus norvegicus [8]): > 100 mg/kg
3.97	5.00	Cc1ccc(O[C@H]2CC[C@H]3CN[C@H](C(=O)O)C[C@H]3C2)c(C(=O)O)c1	
3.83	4.80	O=C(O)c1cccc(C[C@H]2CC[C@H]3CN[C@H](C(=O)O)C[C@H]3C2)c1	
3.82	5.68	O=C(O)c1ccc(Cl)cc1O[C@H]1CC[C@H]2CN[C@H](C(=O)O)C[C@H]2C1	
		CCOC(=O)c1ccc(Cl)cc1O[C@H]1CC[C@H]2CN[C@H](C(=O)OCC)C[C@H]2C1.Cl	Tmax [2]: 30 min; Cmax [3]: 6450 ng/mL; bioavailability [4]: 32.9%; minimal effective dose (Rattus norvegicus [5]): > 10 mg/kg; Activity (Rattus norvegicus [9]): 14.9%; AUC(0-inf) [7]: 9190 ng·h/mL; MED (Rattus norvegicus [8]): > 30 mg/kg
		CCOC(=O)c1ccc(-c2ccccc2)cc1O[C@H]1CC[C@H]2CN[C@H](C(=O)OCC)C[C@H]2C1.Cl	Tmax [2]: 60 min; Cmax [3]: 2700 ng/mL; bioavailability [4]: 22.2%; AUC(0-inf) [7]: 7230 ng·h/mL
4.03	5.01	O=C(O)c1c(F)cccc1O[C@H]1CC[C@H]2CN[C@H](C(=O)O)C[C@H]2C1	
5.05		O=C(O)c1cccc(S[C@H]2CC[C@H]3CN[C@H](C(=O)O)C[C@H]3C2)c1	
3.26		Cl.O=C(O)c1ccc(C[C@H]2CC[C@H]3CN[C@H](C(=O)O)C[C@H]3C2)cc1	Cmax [10]: 539 ng/mL; bioavailability [11]: 62.5%; Tmax [12]: 60 min; AUC(0-inf) [13]: 1510 ng·h/mL

pKi (Glutamate receptor 2)	pKi [1]	Structure (SMILES)	also measured
5.48	5.44	O=C(O)c1cc(Cl)ccc1N[C@H]1CC[C@H]2CN[C@H](C(=O)O)C[C@H]2C1	
4.36	5.22	O=C(O)c1cccc(O[C@H]2CC[C@H]3CN[C@H](C(=O)O)C[C@H]3C2)c1	
		CCOC(=O)c1ccc(C[C@H]2CC[C@H]3CN[C@H](C(=O)OCC)C[C@H]3C2)cc1.Cl	minimal effective dose (Rattus norvegicus [5]): 10 mg/kg; Activity (Rattus norvegicus [9]): 13.4%; MED (Rattus norvegicus [8]): > 30 mg/kg
4.82	6.10	O=C(O)c1ccccc1S[C@H]1CC[C@H]2CN[C@H](C(=O)O)C[C@H]2C1	
3.95	5.21	COc1ccc(C(=O)O)c(O[C@H]2CC[C@H]3CN[C@H](C(=O)O)C[C@H]3C2)c1	
5.06	6.30	O=C(O)c1ccc(-c2ccccc2)cc1O[C@H]1CC[C@H]2CN[C@H](C(=O)O)C[C@H]2C1	
4.05	5.23	Cc1ccc(C(=O)O)c(O[C@H]2CC[C@H]3CN[C@H](C(=O)O)C[C@H]3C2)c1	
3.76	4.96	O=C(O)c1cc(-c2ccccc2)ccc1O[C@H]1CC[C@H]2CN[C@H](C(=O)O)C[C@H]2C1	
		CCOC(=O)c1ccccc1O[C@H]1CC[C@H]2CN[C@H](C(=O)OCC)C[C@H]2C1.Cl	Tmax [2]: 30 min; Cmax [3]: 9200 ng/mL; bioavailability [4]: 75.3%; minimal effective dose (Rattus norvegicus [5]): 10 mg/kg; Activity (Rattus norvegicus [9]): 21.8%; AUC(0-inf) [7]: 24700 ng·h/mL; MED (Rattus norvegicus [8]): > 30 mg/kg
4.72	5.82	O=C(O)c1cc(Cl)ccc1O[C@H]1CC[C@H]2CN[C@H](C(=O)O)C[C@H]2C1	
2.83	3.50	O=C(O)c1cccc(Cl)c1O[C@H]1CC[C@H]2CN[C@H](C(=O)O)C[C@H]2C1	
1.53	4.17	O=C(O)c1ccccc1C[C@H]1CC[C@H]2CN[C@H](C(=O)O)C[C@H]2C1	
3.38	4.72	O=C(O)c1ccc(S[C@H]2CC[C@H]3CN[C@H](C(=O)O)C[C@H]3C2)cc1	
4.06	4.72	COc1ccc(O[C@H]2CC[C@H]3CN[C@H](C(=O)O)C[C@H]3C2)c(C(=O)O)c1	
4.15	5.64	O=C(O)c1ccccc1O[C@H]1CC[C@H]2CN[C@H](C(=O)O)C[C@H]2C1	
